Sampled rows, rich in hits. Any-hit rate of the full collection: about 2.3%.
CHT PAM: CHT positive allosteric modulators, primary screen, cell-based, membrane potential dye, choline EC20 | 0.49% of 310,000 active | CHT-expressing cells; active compounds read high; LV-AA mutant CHT in HEK293 cells | High affinity choline transporter 1 (Homo sapiens), Q9GZV3 | B-score at 10 µM;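 active = initial fluorescence not abnormally high and integrated response B-score, plate-corrected, over 3 SD above library mean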
GPR7 antagonist: GPR7 receptor antagonists, primary screen, cell-based, fluorescence, single concentration | 1.1% of 290,000 active | inhibition, % at 4.4 µM | AID 1861, 2009 | GPR7-expressing cells, fluorescence antagonist assay; in the data active = inhibition above about 16%, passing the limit was not always enough;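 note: cells stimulated with the agonist NPW; 0% = agonist with vehicle and 100% = vehicle without agonist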
T cell HTS: modulators of CD8 T cell-vesicle binding, primary screen, mouse 2C CD8+ T cells, flow cytometry | 0.068% of 330,000 active | 2C CD8+ T cell-vesicle binding; active compounds read low | response (vesicle binding), % at 7 µM;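 active = response, share of CD8 T cells binding vesicles, and their 90th percentile fluorescence all below set limits, cut at about 80% in these data, passing the limit was not always enough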;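 note: values below 100% mean blocked vesicle binding to the CD8+ T cells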
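Material: murine 2C transgenic CD8+ T lymphocytes / Also added: QL9-peptide-loaded Drosophila micro-vesicles bearing Ld, ICAM-1 and B7-1 / Schedule: binding step 1.5 h, 37 °C, antibody labelling 20 min, ice / Signal: flow cytometry, PE anti-B7-1 (FL2) versus Alexa647 anti-CD8 (FL8), PFA-fixed / Evaluation: percent CD8+ FL2 mean versus row control / Benchmarks: naked versus QL9-loaded vesicles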
CHT inh: inhibitors of human choline transporter CHT; High affinity choline transporter 1 (Homo sapiens), Q9GZV3; AID 488975, 2010; 0.86% of 310,000 active; B-score at 10 µM; CHT-expressing cells, membrane potential dye, choline response; active compounds read low;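 active = B-score over 3 SD under the library average, and starting fluorescence ratio not unusually high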;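 note: choline stimulus applied at its EC90 after an EC20 pre-addition; B-score computed on integrated fluorescence ratio after choline addition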
DSG3 Ab inh: inhibitors of pemphigus antibody binding to DSG3, primary screen, biochemical, bead-based, flow cytometry, scFv-GFP. binding (percent of control), % at 10 µM. Desmoglein-3 (Homo sapiens), P32926. 0.48% of 310,000 active. DSG3-coupled beads, scFv-anti-DSG3-GFP binding; active compounds read low. AID 588358, 2011;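 active = binding more than 3 SD below its plate's average and above zero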;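 note: hits lower antibody fragment binding to DSG3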
p-CIP stab down: p/CIP-EGFP fusion destabilizers, primary screen, fluorescence, F442A cells. Q05BA5. 16 h. decrease of EGFP signal, % at 10 µM. 0.01% of 290,000 active. AID 1984, 2009;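 active = EGFP signal decrease of at least 30% at 10 µM or well 3 SD below plate mean, unless failing retest; inactive = the rest, including hits failing retest or dose response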
GPR7 antag conf: GPR7 receptor antagonists, confirmation, cell-based, fluorescence, single concentration; shares compounds with GPR7 antagonist; GPR7-expressing cells, calcium fluorescence antagonist mode; inhibition, % at 4.4 µM; 52% of 2,400 active; AID 1952, 2009; in the data active = inhibition above about 24%;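 note: stimulated with the GPR7 agonist NPW; 0% = agonist plus vehicle and 100% = vehicle alone without agonist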
MCHR1 antagonist: MCHR1 antagonists in cells, counter-screen for GPR7 antagonist project, cell-based, fluorescence, human; MCHR1-expressing cells, fluorescence antagonist assay; inhibition, % at 4.4 µM; shares compounds with GPR7 antagonist; 62% of 2,400 active; in the data active = inhibition above about 22%;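 note: 0% = vehicle with agonist and 100% = vehicle without agonist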
Active calls of the source: *; i = inactive; . = not tested or not shown.

SMILES	CHT PAM	GPR7 antagonist	T cell HTS	CHT inh	DSG3 Ab inh	p-CIP stab down	GPR7 antag conf	MCHR1 antagonist
Cc1ccc(S(=O)(=O)NN=C2CCCc3ccccc32)cc1	.	.	.	.	99.5	.	.	.
CCOc1ccc([N+](=O)[O-])cc1CNC1CCCCCCC1	i	54.0*	216.5	i	111.3	-5.3	38.2*	20.7
Cc1ccc(C(=O)CCC(=O)N2CCN(C/C=C/c3ccccc3)CC2)cc1	.	.	.	.	101.4	.	.	.
O=[N+]([O-])c1ccc(NC(=S)NCCc2ccc(Cl)cc2)cc1	i	48.9*	122.4	i	110.5	-3.7	65.3*	69.9*
O=S1(=O)N[C@@H](Cc2ccccc2)COc2ccc(Cl)cc21	.	.	.	.	99.5	.	.	.
CCN(CC)C(=O)C1=C(C)N(Cc2ccc(C(C)(C)C)cc2)C(=O)C(CC(=O)NC2CCCC2)C1 (centres undefined)	.	.	.	.	103.1	.	.	.
CCOc1ccc(N/C(=N/c2nc(C)cc(C)n2)NC(=O)CC)cc1	i	21.1*	254.0	i	121.2	2.9	0.8	7.5
COc1cc(CNC2CCCC2)cc(Cl)c1OCc1ccc(F)cc1	i	25.9*	344.4	i	112.5	-2.8	24.8*	22.4*
Cc1cc(C)n2c(SCC(=O)NC3CCCC(C)C3C)nnc2n1 (centres undefined)	i	-11.2	201.2	i	99.5	-26.1	.	.
Cc1ccc(NC(=O)c2ncn(CCCNCC3CCCCC3)n2)cc1C	.	.	.	.	110.5	.	.	.
O=P(Cc1cc(Br)cc(Br)c1OCCO)(c1ccccc1)c1ccccc1	i	33.4*	448.7	i	.	-17.7	39.3*	20.4
Cn1c(=O)c2c(ncn2CC(=O)OCC(=O)NCc2ccc(F)cc2)n(C)c1=O	.	.	.	.	103.2	.	.	.
CN(Cc1ccccc1)C(=O)c1ccccc1-c1ccccc1	i	68.8*	506.5	i	103.7	-5.7	-12.6	10.8
COc1ccc(CN(C)C(=O)c2ccc(NS(=O)(=O)c3ccccc3)cc2)c(OC)c1	i	.	552.2	i	98.2	.	.	.
COc1ccc(OCc2nnc(SCC(=O)N3CCCCC3)o2)cc1	i	-7.6	359.8	i	110.7	-3.1	.	.
Cc1ccc(-c2nc3cnccn3c2Nc2ccc3c(c2)OCCO3)o1	i	-1.4	350.6	i	.	-10.6	.	.
C[C@H](NC(=O)OC(C)(C)C)c1nnc(SCC(=O)Nc2cccc(Cl)c2)o1	i	-3.5	298.6	i	.	-1.3	.	.
O=C(Nc1ccc(Cl)cc1)c1cccc(NC2=NC3CS(=O)(=O)CC3S2)c1 (centres undefined)	i	24.1*	i	i	100.8	-1.2	-3.3	0.0
N#CCSc1ccccc1NC(=O)CN1C(=O)C(=O)N(Cc2ccccc2)C1=O	.	.	304.8	.	.	.	.	.
C[C@@H]1CN([C@@H](C)CO)S(=O)(=O)c2ccc(Br)cc2O[C@H]1CN(C)C(=O)Cc1cccnc1	.	.	.	.	103.2	.	.	.
COc1ccc(OCc2nnc(SCC(=O)N3CCCC3)o2)cc1	i	23.6*	314.4	i	111.7	-8.6	-1.2	6.9
O=C(CS(=O)(=O)c1ccc(Cl)cc1)Nc1nccs1	.	.	.	.	105.1	.	.	.
CCCCCCCN1C(Nc2ccccc2)=NC[C@@H]1CC(C)C	i	44.3*	358.4	i	105.0	-10.4	39.6*	34.0*
CC(C)(C)S(=O)N1Cc2cc(=O)n(Cc3ccccc3)c(CCO)c2[C@@H]1CCO (some centres undefined)	.	.	.	.	104.2	.	.	.
COc1ccc(-n2cc(-c3ccc(C)cc3)[n+]3c2SCC3)cc1	i	-4.6	71.4	i	93.7	-4.1	.	.
SMILES	CHT PAM	GPR7 antagonist	T cell HTS	CHT inh	DSG3 Ab inh	p-CIP stab down	GPR7 antag conf	MCHR1 antagonist
NS(=O)(=O)c1ccc(CCNC(=O)COC(=O)CC(c2ccccc2)c2ccccc2)cc1	i	52.4*	216.7	i	98.4	-8.6	2.2	69.3*
COc1ccc(C(=O)c2sc(Nc3cccc(OC)c3)c(C(=O)Nc3cccc(C)c3C)c2N)cc1	i	79.2*	i	i	84.0	-0.6	23.0	77.0*
NS(=O)(=O)c1ccc(CCNC(=O)COC(=O)C2CCC2)cc1	i	38.4*	292.5	i	96.8	3.6	-3.4	-5.4
O=C(NCC1CC1)Nc1ccccc1F	i	98.7*	279.8	i	99.8	-0.3	-7.3	14.5
CCOc1ccc(N/C(N)=N/c2nc(C)cc(C)n2)cc1	i	98.8*	281.2	i	103.5	0.8	93.6*	97.4*
CCN(c1cccc(C)c1)S(=O)(=O)c1ccc2c(c1)oc(=O)n2C	i	13.5	102.9	i	98.8	-4.7	.	.
COCOCCn1cc(CN2CCS(=O)(=O)N(Cc3ccc(-c4ccc(Cl)c(Cl)c4)cc3)C(C(C)C)C2=O)nn1 (centres undefined)	.	.	.	.	97.8	.	.	.
CC1CCN(C(=O)c2cc(S(=O)(=O)N3CCCCC3)c[nH]2)CC1	i	26.5*	166.8	i	99.7	-1.2	5.8	5.0
CNC1(C)[C@H]2CC[C@H](C2)C1(C)C (some centres undefined)	.	.	212.9	.	104.0	.	.	.
COc1ccc(C(=O)OCC(=O)NC2CC2)cc1	.	.	.	.	105.2	.	.	.
O=C(CN1C(=O)COc2ccc(S(=O)(=O)N3CCCC3)cc21)NC1CCCCCCC1	i	27.2*	271.8	i	.	9.1	-2.8	4.5
Cc1ccc(C(=O)/C=C/c2cn(CN3CCN(C)CC3)c3ccccc23)cc1	i	9.9	992.9	i	110.6	7.0	.	.
CN(Cc1ccccc1)C(=O)COC(=O)COc1ccc(Cl)cc1	.	.	239.1	.	.	.	.	.
CC1CCc2c(sc(NC(=O)C3CCCO3)c2C#N)C1 (centres undefined)	i	-6.3	325.8	i	117.1	-0.8	.	.
COCCN(C(=O)COC(=O)c1ccc(-c2ccccc2)cc1)c1c(N)n(Cc2ccccc2)c(=O)[nH]c1=O	.	.	.	.	110.0	.	.	.
O=S(=O)(c1ccc(Cl)cc1)N(Cc1ccccn1)Cc1ccccn1	i	36.0*	312.2	i	94.7	-2.4	-2.9	-2.3
